Converted amounts (≈) assume the structure as drawn. The source made the active and inactive calls. The rule behind the calls is not given here.
Experiments:
[1] = test system: Plasmodium berghei; test: Antiplasmodial activity against liver stage of Plasmodium berghei infected in human HuH7 cells assessed as parasite growth inhibition incubated for 1 hr prior to parasite infection measured after 48 hrs; format: functional, organism-based; conditions: Huh-7, Liver
Procedure, shortened: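 Huh-7 cells (12 × 10^3/well) seeded the day before, given compound (10 mM MeOH stock diluted in medium) 1 h before adding 10 000 P. berghei PbGFP-Luccon sporozoites/well from mosquito salivary glands, then spun 1700g 5 min. Medium with compound renewed at 24 h. Luminescence read 48 h post-infection; IC50 by nonlinear regression of normalized dose–response.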

[2] = test system: Plasmodium falciparum; test: Antiplasmodial activity against blood stage of chloroquine-resistant Plasmodium falciparum W2 infected in human RBC assessed as parasite growth inhibition after 48 hrs by flow cytometric analysis; format: functional, organism-based; conditions: W2, 48 h
[3] = Selectivity index, ratio of EC50 for HEK293T cells to IC50 for blood stage of chloroquine-resistant Plasmodium falciparum W2 infected in human RBC; format: functional, HEK-293T
Procedure, shortened: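 Ratio of two values. EC50: HEK293T cells seeded the previous day in RPMI 1640/10% FBS, given serial DMSO-diluted compound for 48 h at 37 °C, 5% CO2, then MTT for 3 h; formazan read at 570 nm and EC50 fitted by nonlinear regression. IC50: 48 h W2 blood-stage growth in human RBCs, scored by YOYO-1 flow cytometry.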

[4] = test system: HEK-293T; test: Cytotoxicity against HEK293T cells; format: cell-based; conditions: Homo sapiens
Procedure, shortened: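 HEK293T seeded the day before in RPMI 1640 with 10% FBS, penicillin/streptomycin and 2 mM L-glutamine. Serial dilutions from DMSO were added for 48 h at 37 °C, 5% CO2. Then MTT for 3 h, formazan taken up in DMSO, absorbance read at 570 nm. EC50 by nonlinear regression of the concentration–response curve.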

[5] = test system: Huh-7; test: Cytotoxicity against human HuH7 cells assessed as cell viability up to 5 uM by AlamarBlue assay; format: cell-based
Procedure, shortened: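 Huh-7 hepatoma cells in RPMI 1640 with 10% FCS, nonessential amino acids, glutamine and 10 mM HEPES pH 7, kept at 37 °C, 5% CO2. Treated as in the liver-stage infection assay. Viability read by AlamarBlue per manufacturer's protocol.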

[6] = Inhibition of hemozoin-like crystal formation after 5 days; format: functional; conditions: 120 h
Procedure, shortened: (§1)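 Hemozoin-like crystal stock sonicated 3 min and diluted in broth to 2 μM final (heme equivalents). Compounds from 25 mM DMSO stocks were 0.22-μm filtered and dosed at 0–1000 μM final. Incubated 37 °C, 5% CO2, 5 days, then scored for presence or absence of crystal growth. Run in triplicate.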

[7] = test system: Plasmodium berghei; test: Potency index, ratio of primaquine IC50 to compound IC50 for liver stage of Plasmodium berghei infected in human HuH7 cells; format: functional, Huh-7
[8] = Inhibition of hemozoin-like crystal formation at 1 to 1000 uM after 5 days; format: functional; procedure, shortened: as §1
[9] = test system: Liver microsomes; test: Metabolic stability in rat liver microsomes assessed as compound remaining at 1 uM after 6 hrs by HPLC analysis in absence of NADPH-regenerating system; format: ADME, Microsome
Procedure, shortened: (§2)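 Compound at 1 μM incubated at 37 °C with pooled rat liver microsomes (0.2 mg protein/mL) in 10 mM phosphate buffer, pH 7.4. Reaction started with NADPH-regenerating system A (NADP+, glucose 6-phosphate, MgCl2) plus B (glucose 6-phosphate dehydrogenase); no-cofactor runs used water instead. Remaining compound measured after 6 h by RP-18 HPLC in acetonitrile/water 25:75, 1 mL/min.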

[10] = Metabolic stability in rat liver microsomes assessed as compound remaining at 1 uM after 6 hrs by HPLC analysis in presence of NADPH-regenerating system; format: ADME, Microsome; conditions: read-out: Stability; procedure, shortened: as §2
[11] = test system: Plasmodium falciparum; test: Antiplasmodial activity against Plasmodium falciparum 3D7 transfected with yeast GFP-tagged DHODH assessed as parasite growth inhibition; format: functional, organism-based
[12] = test system: Plasmodium falciparum; test: Antiplasmodial activity against Plasmodium falciparum 3D7 assessed as parasite growth inhibition; format: functional, organism-based
[13] = test system: Plasmodium falciparum; test: Inhibition of Plasmodium falciparum cytochrome bc1 complex using decylubiquinol as substrate at <= 10 uM by UV-visible spectrophotometric analysis
[14] = Chemical stability in aqueous buffer at pH 7.4 at 37 degC measured for 10 days; format: physicochemical; conditions: pH 7.4, 240 h
Procedure, shortened: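 Stability tested by holding compound in aqueous buffer at pH 7.4 (and pH 0.3) at 37 °C for 10 days.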

[15] = test system: Liver microsomes; test: Drug metabolism in rat liver microsomes assessed as quinoline metabolite formation through N-dealkylation of compound after 6 hrs by mass spectrophotometric analysis; format: ADME, Microsome

Compound	IC50 [1] [nM]	IC50 [2] [nM]	Selectivity Index [3]	EC50 [4] [nM]	Activity [5]	Stability [9]	remaining at 6 h, 1 µM [10] [%]	further results
Fc1ccc(-c2ccc3/c(=N/c4ccccc4)ccn(CCCN4CCCCC4)c3c2)cc1	1380	216	>463	> 100000				
Fc1ccc(-c2ccc3/c(=N/c4ccc(-c5ccccc5)cc4)ccn(CCCN4CCCCC4)c3c2)cc1	2070	55.4	138	7630	Non-toxic			MIC [6]: 500 µM (≈ 258 µg/mL)
Cc1ccc(/N=c2\ccn(CCCN3CCCCC3)c3cc(Cl)ccc23)cc1		331	>302	> 100000				
c1ccc(-c2ccc(/N=c3\ccn(CCCN4CCCCC4)c4cc(-c5cnc6ccccc6c5)ccc34)cc2)cc1	710	53.7	143	7680				Ratio IC50 [7]: > 10
FC(F)(F)c1ccc2c(c1)/c(=N/c1ccc(-c3ccccc3)cc1)ccn2CCCN1CCCCC1		631	38	23700	Non-toxic			MIC [6]: 1000 µM (≈ 490 µg/mL)
Fc1ccc(/N=c2\ccn(CCCN3CCCCC3)c3cc(Cl)ccc23)cc1	4780	369	>271	> 100000	Non-toxic			inhibition [8]: inactive
CCN(CC)CCn1cc/c(=N\c2ccc(-c3ccccc3)cc2)c2ccc(C(F)(F)F)cc21	4610	525	73	38500	Non-toxic	Stable	80.4	inhibition [8]: inactive
Clc1ccc2/c(=N/c3ccc(-c4ccccc4)cc3)ccn(CCN3CCCC3)c2c1	3460	111	>900	> 100000				IC50 [11]: 186 nM; IC50 [12]: 177 nM
Clc1ccc2/c(=N/c3ccccc3)ccn(CCCN3CCCCC3)c2c1		273	>366	> 100000	Non-toxic			inhibition [8]: inactive
GENTAMICIN								inhibition [8]: inactive
CCN(CC)CCCCn1cc/c(=N\c2ccc(-c3ccccc3)cc2)c2ccc(Cl)cc21	2650	67.6	>1479	> 100000		Stable	62.7	inhibition [13]: inactive; IC50 [11]: 68.3 nM; IC50 [12]: 64.7 nM
CCN(CC)CCn1cc/c(=N\c2ccc(-c3ccccc3)cc2)c2ccc(Cl)cc21		498	74	37100		Stable	68	
CCN(CC)CCCn1cc/c(=N\c2ccc(-c3ccccc3)cc2)c2ccc(Cl)cc21		151	>662	> 100000				
CCN(CC)CCCn1cc/c(=N\c2ccc(-c3ccccc3)cc2)c2ccc(C(F)(F)F)cc21		144	>694	> 100000				
Clc1ccc(/N=c2\ccn(CCCN3CCCCC3)c3cc(Cl)ccc23)cc1	2700	259	>386	> 100000	Non-toxic			inhibition [8]: inactive
Clc1ccc2/c(=N/c3ccc(-c4ccccc4)cc3)ccn(CCCN3CCCCC3)c2c1		144	290	41800				IC50 [11]: 52.3 nM; IC50 [12]: 73.7 nM
FC(F)(F)c1ccc2/c(=N/c3ccc(-c4ccccc4)cc3)ccn(CCCN3CCCCC3)c2c1		360	158	56800		Stable	65	IC50 [11]: 195 nM; IC50 [12]: 136 nM
CCN(CC)CCCC(C)Nc1ccnc2cc(Cl)ccc12 (stereo not given) [CHLOROQUINE]								MIC [6]: 125 µM (≈ 40 µg/mL)
CCN(CC)CCCCn1cc/c(=N\c2ccc(-c3ccccc3)cc2)c2ccc(C(F)(F)F)cc21		50.3	>1988	> 100000		Stable	81.5	
FC(F)(F)c1ccc2/c(=N/c3ccc(-c4ccccc4)cc3)ccn(CCN3CCCC3)c2c1		226	>442	> 100000	Non-toxic	Stable	79	inhibition [8]: inactive
Clc1ccc2/c(=N/c3ccc(Br)cc3)ccn(CCCN3CCCCC3)c2c1	3010	74	>1351	> 100000				
Clc1ccc2c(c1)/c(=N/c1ccc(-c3ccccc3)cc1)ccn2CCCN1CCCCC1		99.7	219	21800	Non-toxic	Stable	75	Stability [14]: Stable; MIC [6]: 1000 µM (≈ 456 µg/mL); Drug metabolism [15]: Active
c1ccc(-c2ccc(/N=c3\ccn(CCCN4CCCCC4)c4cc(Nc5ccccn5)ccc34)cc2)cc1	440	357	21	7340				Ratio IC50 [7]: > 10
Clc1ccc2/c(=N/c3ccc(Oc4ccccc4)cc3)ccn(CCCN3CCCCC3)c2c1		160	191	30600	Non-toxic	Stable	73	MIC [6]: 500 µM (≈ 236 µg/mL)
